Measurements as given in ChEMBL document CHEMBL1135127, “SAR and species/stereo-selective metabolism of the sorbitol dehydrogenase inhibitor, CP-470,711” (Bioorg Med Chem Lett, 2002).

Experiments:
Rattus norvegicus [1] = experiment: In vivo reversal of sciatic nerve fructose accumulation in streptozotocin rat by chronic assay at 1 mg/kg (qd x 5); type: functional
Outline: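 Reversal design in STZ rats: once-daily dosing began 5 days after STZ. Sciatic nerve fructose was measured and activity expressed as % normalization at 1 mg/kg.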

Sorbitol dehydrogenase [2] = target: T1, Sorbitol dehydrogenase (Homo sapiens, UniProt Q00796); experiment: In vitro inhibition against human recombinant sorbitol dehydrogenase
T1 sequence (Q00796 whole entry): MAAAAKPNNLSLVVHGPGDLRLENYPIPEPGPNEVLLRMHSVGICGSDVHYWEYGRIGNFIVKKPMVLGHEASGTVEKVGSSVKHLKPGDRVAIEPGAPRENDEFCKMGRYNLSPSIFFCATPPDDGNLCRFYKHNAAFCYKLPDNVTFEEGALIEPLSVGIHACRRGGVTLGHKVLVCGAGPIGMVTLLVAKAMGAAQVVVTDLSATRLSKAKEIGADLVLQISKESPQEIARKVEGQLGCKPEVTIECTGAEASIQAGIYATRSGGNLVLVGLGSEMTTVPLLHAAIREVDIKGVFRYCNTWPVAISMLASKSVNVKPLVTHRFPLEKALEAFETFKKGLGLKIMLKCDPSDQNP

Sorbitol dehydrogenase [3] = target: T2, Sorbitol dehydrogenase (Rattus norvegicus, UniProt P27867); experiment: Inhibition of recombinant rat sorbitol dehydrogenase
T2 sequence (P27867 whole entry): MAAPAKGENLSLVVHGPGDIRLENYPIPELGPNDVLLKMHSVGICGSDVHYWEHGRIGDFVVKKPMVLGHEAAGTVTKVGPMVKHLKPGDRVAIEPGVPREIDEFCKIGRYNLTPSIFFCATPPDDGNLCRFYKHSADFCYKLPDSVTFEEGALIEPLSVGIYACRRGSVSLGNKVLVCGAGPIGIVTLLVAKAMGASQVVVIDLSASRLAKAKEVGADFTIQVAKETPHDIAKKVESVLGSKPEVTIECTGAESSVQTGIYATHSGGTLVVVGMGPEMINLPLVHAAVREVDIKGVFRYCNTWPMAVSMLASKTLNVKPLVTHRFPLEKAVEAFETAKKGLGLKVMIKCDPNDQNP

Rattus norvegicus [4] = experiment: In vivo prevention of sciatic nerve fructose accumulation in streptozotocin diabetic rat by acute assay (tid x 4); type: functional
Outline: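 Streptozotocin-diabetic rats dosed three times daily, starting 4 h after STZ, to prevent sciatic nerve fructose accumulation. Activity is reported as ED90 in mg/kg/d.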

Sorbitol dehydrogenase [5] = target: T1, Sorbitol dehydrogenase; experiment: In vitro inhibition against human recombinant Sorbitol dehydrogenase
Sorbitol dehydrogenase [6] = target: T2, Sorbitol dehydrogenase; experiment: Inhibition of recombinant rat Sorbitol dehydrogenase

| IC50 (Sorbitol dehydrogenase [2]) | IC50 (Sorbitol dehydrogenase [3]) | IC50 (Sorbitol dehydrogenase [5]) | IC50 (Sorbitol dehydrogenase [6]) | SMILES | Reversal (Rattus norvegicus [1]) | ED90 (Rattus norvegicus [4]) |
| --- | --- | --- | --- | --- | --- | --- |
| 212 nM | 227 nM | – | – | CC(=O)c1nccc(N2C[C@@H](C)N(c3ccnc(C(C)=O)n3)[C@@H](C)C2)n1 | 92% | 0.9 mg/kg/day |
| 33 nM | 29 nM | – | – | C[C@H](O)c1nccc(N2C[C@@H](C)N(c3ccnc([C@@H](C)O)n3)[C@@H](C)C2)n1 | 81% | 0.4 mg/kg/day |
| – | – | 19 nM | 27 nM | C[C@H](O)c1nccc(N2[C@H](C)CN(c3ccnc([C@@H](C)O)n3)C[C@@H]2C)n1 | 81% | 0.8 mg/kg/day |
| 6 nM | 5 nM | – | – | CC(=O)c1nccc(N2[C@H](C)CN(c3ccnc([C@@H](C)O)n3)C[C@@H]2C)n1 | 77% | 0.5 mg/kg/day |
| 10 nM | 17 nM | – | – | C[C@@H]1CN(c2ccnc([C@@H](C)O)n2)C[C@H](C)N1c1ccnc([C@@H](C)O)n1 | 90% | 0.2 mg/kg/day |
| – | – | 831 nM | 640 nM | C[C@H](O)c1nccc(N2C[C@@H](C)N(c3ccnc([C@H](C)O)n3)[C@@H](C)C2)n1 | 84% | 0.7 mg/kg/day |
| – | – | 28 nM | 8 nM | CC(O)c1nccc(N2C[C@@H](C)N(c3ccnc(C(C)O)n3)[C@@H](C)C2)n1 (some centres not stated) | 92% | 0.6 mg/kg/day |
| 19 nM | 18 nM | – | – | CC(=O)c1nccc(N2C[C@@H](C)N(c3ccnc([C@@H](C)O)n3)[C@@H](C)C2)n1 | 94% | 0.2 mg/kg/day |
